Data set [1] deals with Escherichia coli. The experiment in a line: Antibacterial activity against Escherichia coli 1411 after 18 to 22 hrs in absence of colistin by broth microdilution method. The class given is functional. In a few lines: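 Broth microdilution per CLSI guidelines. Gram-negatives grown in TSB. Each strain tested alone and again with colistin at ¼ × MIC to permeabilize the outer membrane. Plates incubated at 37 °C for 18–22 h. MIC read as the lowest concentration showing no visible growth.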

The subject of data set [2] is Escherichia coli. In words: Antibacterial activity against tolC deficient Escherichia coli assessed as formation of misshapen cells at 25 ug/ml after 2 hrs in presence of sucrose by FM4-64/DAPI/SYTOX Green staining-based deconvolution microscopic analysis. The class given is functional.
The test system of data set [3] is Enterococcus faecalis. In words: Antibacterial activity against vancomycin-resistant Enterococcus faecalis HM-201 infected in Caenorhabditis elegans AU37 assessed as reduction in bacterial burden at 20 ug/ml after 18 hrs by CFU-based […] analysis relative to control. It counts as functional. The arrangement: scale not given: the % may be the effect or the level left. The essentials: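 C. elegans AU37 adults infected on an E. faecalis HM-201 lawn for 2 h, washed in M9, 20–25 worms per well. Treated in triplicate with 20 μg/mL, with water as negative control. Worms washed, lysed with silicon carbide by vortexing, diluted serially and plated on TSA with 50 μg/mL gentamicin. CFU counted after 18 h at 37 °C and expressed as % reduction versus untreated worms.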

For data set [4], the system named is Escherichia coli. The experiment in a line: Antibacterial activity against Escherichia coli O157:H7 ATCC 35150 after 18 to 22 hrs in absence of colistin by broth microdilution method. It counts as functional.
Data set [5] has as its system Bacillus subtilis. The experiment in a line: Antibacterial activity against Bacillus subtilis assessed as misshapen cells at 5 times MIC after 2 hrs in presence of methylsulfonyl methane by phase contrast microscopic analysis. It counts as functional. The essentials:
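B. subtilis grown in LB at 37 °C to OD600 ~0.2, then treated at 5 × MIC with MSM for osmotic stabilisation. At 2 h, stained with FM 4-64 (1 μg/mL), DAPI (1 μg/mL) and SYTOX Green (1 μg/mL). Imaged by deconvolution fluorescence and phase contrast microscopy.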

In a further data set the test system is HRT-18 cell line. In words: Cytotoxicity against human HRT18 cells assessed as reduction in cell viability up to 20 ug/ml after 2 hrs by MTS assay. It counts as cell-based. The following applies: hrt-18, 2 h. The essentials:
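HRT-18 cells maintained in RPMI-1640 with 10% fetal horse serum at 37 °C, 5% CO2. Exposed to 5, 10, 20 or 40 μg/mL for 2 or 24 h, then MTS added and absorbance read at 490 nm. Viability expressed relative to untreated cells, n ≥ 3, one-way ANOVA with Dunnett's test.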

Data set [6] can be described thus: Induction of proton motive force collapse in Escherichia coli inverted membrane vesicle in presence of succinate/O2-driven PMF generation system by ACMA-based fluorescence assay. The class given is functional, cell membranes. The essentials:
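E. coli inverted membrane vesicles (0.1 mg/mL membrane protein) with 2 μM ACMA and 0.5 mM ATP or succinate, in 10 mM HEPES-KOH, 5 mM MgSO4, 100 mM KCl, pH 7.5. Proton gradient followed by ACMA fluorescence (ex 410/em 480 nm). EC50 taken from dose-response curves. CCCP used as reference uncoupler.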

Data set [7] relates to Enterococcus faecalis. In words: Potentiation of vancomycin-induced antibacterial activity against Enterococcus faecalis HM-934 assessed as fold reduction in vancomycin MIC preincubated for 30 mins followed by vancomycin addition measured after 18 to 21 hrs. It counts as functional. The essentials:
(§1)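 VRE suspensions at 5×10^5 CFU/mL preincubated with compound at ½ × MIC for 30 min at room temperature. […] Fold reduction calculated as vancomycin MIC alone over MIC in combination.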

The subject of data set [8] is Enterococcus faecalis. The experiment in a line: Synergistic antimicrobial activity against Enterococcus faecalis ATCC 49532 after 20 hrs in presence of ciprofloxacin by checkerboard assay. The class given is functional. In a few lines:
(§2)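 Checkerboard in TSB with a starting inoculum of 1×10^5 CFU/mL. Compound and antibiotic diluted from 2× or 4× MIC along perpendicular axes. Incubated 20 h at 37 °C. ΣFIC calculated: ≤0.5 synergy, >0.5 to <2 additive, 2–4 indifference, >4 antagonism.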

Another data set concerns Staphylococcus aureus. The experiment in a line: Antibacterial against Methicillin-Resistant Staphylococcus aureus after 18 to 20 hrs by broth microdilution method. It counts as functional.
Data set [9] concerns Enterococcus faecalis. In words: Synergistic antimicrobial activity against Enterococcus faecalis ATCC 51299 after 20 hrs in presence of ciprofloxacin by checkerboard assay. The class given is functional. The essentials: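 Checkerboard assay. McFarland 0.5 suspension diluted in TSB to 1 × 10^5 CFU/mL. Compound diluted along one plate axis and antibiotic along the other, each starting at 2× or 4× MIC. Incubated 20 h at 37 °C, MIC read as no visible growth. Synergy defined as ΣFIC ≤0.5, additive >0.5 to <2, indifferent 2–4, antagonistic >4.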

Data set [10] deals with Bacillus subtilis. In words: Antibacterial activity against Bacillus subtilis assessed as cell lysis at 5 times MIC after 30 mins by sytox green staining-based deconvolution microscopic analysis. It counts as functional. The essentials: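 B. subtilis grown in LB at 37 °C to OD600 ~0.2 and treated, with or without MSM for osmotic stabilization, for 30 min or 2 h. Stained with FM 4-64 (1 μg/mL), DAPI (1 μg/mL) and SYTOX Green (1 μg/mL) to score permeability. Examined by deconvolution and phase-contrast microscopy.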

The test system of data set [11] is Enterococcus faecalis. In words: Synergistic antimicrobial activity against Enterococcus faecalis ATCC 51299 after 20 hrs in presence of ampicillin by checkerboard assay. It counts as functional. The essentials: as §2
Data set [12] deals with Enterococcus faecium. In words: Bactericidal activity against vancomycin-resistant Enterococcus faecium ATCC 700221 assessed as bacterial regrowth at 4 times MIC after 22 hrs by time-kill assay. The class given is functional. In a few lines: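 Late-log cells diluted to ~5 × 10^6 CFU/mL and exposed in triplicate to 4 × MIC, in TSB (E. faecalis HM-201) or BHI (E. faecium ATCC 700221) at 37 °C. Sampled at 0, 2, 4, 6, 8, 10, 12 and 24 h, diluted serially in PBS and plated on TSA or BHI agar. CFU/mL counted after 18–22 h. DMSO served as negative control.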

In the next data set the test system is Klebsiella pneumoniae. The experiment in a line: Antibacterial activity against Klebsiella pneumoniae BAA-1706 after 18 to 22 hrs in absence of colistin by broth microdilution method. It counts as functional.
Data set [13] concerns Enterococcus faecium. In words: Antibacterial activity against vancomycin-resistant Enterococcus faecium clinical isolates after 18 to 22 hrs by broth microdilution method. It counts as functional. In a few lines:
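CLSI broth microdilution against panels of enterococcal isolates. E. faecalis grown in TSB, E. faecium in BHI, 37 °C for 18–22 h. MIC is the lowest concentration without visible growth. MIC50 is the value inhibiting 50% of isolates in each group.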

Data set [14] deals with Enterococcus faecalis. The experiment in a line: Potentiation of vancomycin-induced antibacterial activity against Enterococcus faecalis HM-201 assessed as fold reduction in vancomycin MIC preincubated for 30 mins followed by vancomycin addition measured after 18 to 21 hrs. The class given is functional. The essentials: as §1
Data set [15] deals with Escherichia coli. In words: Antibacterial activity against tolC deficient Escherichia coli assessed as cell shape defects at 25 ug/ml after 30 mins in presence of sucrose by FM4-64/DAPI/SYTOX Green staining-based deconvolution microscopic analysis. It counts as functional.
In data set [16] the test system is Escherichia coli. In words: Antibacterial activity against tolC deficient Escherichia coli assessed as formation of spheroplasts at 25 ug/ml after 2 hrs in presence of sucrose by FM4-64/DAPI/SYTOX green staining-based deconvolution microscopic analysis. The class given is functional.
In another data set the test system is Pseudomonas aeruginosa. The experiment in a line: Antibacterial activity against Pseudomonas aeruginosa ATCC 15442 after 18 to 22 hrs in absence of colistin by broth microdilution method. It counts as functional.

Molecules are shown by their SMILES. pEC50: −log10 of the molar value. Converted amounts (≈) assume the structure as drawn. The source made the active and inactive calls.

For the compound `CCCCc1ccc(-c2nc(C)c(/C(C)=N/NC(=N)N)s2)cc1`, the MIC was 64 µg/mL (≈ 194 µM) with Escherichia coli [1]; 16 µg/mL (≈ 48.6 µM) in the data set on Escherichia coli [4]; 1.3 to 5.6 µg/mL (≈ 3.95 to 17 µM) against Staphylococcus aureus; 16 µg/mL (≈ 48.6 µM) with Klebsiella pneumoniae; 64 µg/mL (≈ 194 µM) against Pseudomonas aeruginosa. For the same compound, the result in the data set with Escherichia coli [2], in the data set with Bacillus subtilis [5], with Enterococcus faecium [12], in the data set with Escherichia coli [15] and in the data set on Escherichia coli [16] was Active. Besides, the Activity with Enterococcus faecalis [3] is on record as 89%; in the data set on HRT-18 cell line, “Non-Toxic”; in the data set with Bacillus subtilis [10], 95%. The pEC50 in data set [6] was 4.60. For the same compound, the outcome in the data set with Enterococcus faecalis [7] and in the data set with Enterococcus faecalis [14] was inactive. The figures for the “fractional inhibitory concentration index (FICI)” value in the data set with Enterococcus faecalis [8], in the data set with Enterococcus faecalis [9] and in the data set on Enterococcus faecalis [11] were 0.63 - 1, 0.5 and 3, respectively. The same compound returned an MIC50 in the data set on Enterococcus faecium [13] of 2 µg/mL (≈ 6.07 µM).
